Reference: ChEMBL document CHEMBL2034818, “Synthesis and evaluation of boronic acids as inhibitors of Penicillin Binding Proteins of classes A, B and C” (Bioorg Med Chem, 2012)
Residue numbers refer to the chain shown, from its start.

Key:
[1] = molecular target: D-alanyl-D-alanine carboxypeptidase (Actinomadura sp. R39) (UniProt P39045); assay: Inhibition of Actinomadura sp. R39 PBP using S2d as substrate assessed as residual activity at 1 mM incubated for 60 mins prior to substrate addition by DTNB-based spectrophotometry
Summary of the method: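 R39 (Actinomadura, prepared per Granier), 3.5 nM, pre-incubated with inhibitor 60 min at 25 °C in 10 mM sodium phosphate pH 7.2, 100 mM NaCl, 100 mM D-alanine, 0.01 mg/mL BSA; inhibitors from DMF stock, 1% DMF final. Residual activity from initial rate of S2d (1 mM) hydrolysis with DTNB (1 mM), read at 412 nm, corrected for spontaneous hydrolysis; triplicates, uninhibited control six replicates per plate.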

[2] = molecular target: T1, Penicillin-binding protein 2X (Streptococcus pneumoniae R6) (UniProt P59676); assay: Inhibition of penicillin-sensitive Streptococcus pneumoniae R6 PBP2x using S2d as substrate assessed as residual activity at 1 mM incubated for 60 mins prior to substrate addition by DTNB-based spectrophotometry
T1 sequence (whole entry): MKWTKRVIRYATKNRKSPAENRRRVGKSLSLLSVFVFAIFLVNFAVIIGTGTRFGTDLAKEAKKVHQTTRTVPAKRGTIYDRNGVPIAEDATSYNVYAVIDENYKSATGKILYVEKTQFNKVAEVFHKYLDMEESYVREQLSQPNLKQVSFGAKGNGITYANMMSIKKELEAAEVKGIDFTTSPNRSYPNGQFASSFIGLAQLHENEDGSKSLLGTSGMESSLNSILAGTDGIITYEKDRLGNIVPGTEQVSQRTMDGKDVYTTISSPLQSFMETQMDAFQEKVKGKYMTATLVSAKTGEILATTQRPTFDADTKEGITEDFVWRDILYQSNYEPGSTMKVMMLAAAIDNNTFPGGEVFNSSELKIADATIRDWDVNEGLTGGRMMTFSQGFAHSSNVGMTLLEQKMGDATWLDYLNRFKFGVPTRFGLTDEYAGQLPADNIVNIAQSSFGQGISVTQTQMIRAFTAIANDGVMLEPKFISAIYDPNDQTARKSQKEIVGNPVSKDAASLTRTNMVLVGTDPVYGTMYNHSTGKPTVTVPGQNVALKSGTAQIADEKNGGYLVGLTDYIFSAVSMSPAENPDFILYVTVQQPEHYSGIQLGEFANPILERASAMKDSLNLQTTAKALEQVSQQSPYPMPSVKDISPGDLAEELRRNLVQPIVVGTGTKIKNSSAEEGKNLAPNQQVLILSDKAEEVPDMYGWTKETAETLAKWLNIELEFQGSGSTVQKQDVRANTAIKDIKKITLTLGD
Summary of the method: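 S. pneumoniae PBP2x-R6, 0.09 µM, pre-incubated with inhibitor in 10 mM sodium phosphate pH 7.0 with 0.01 mg/mL BSA, 60 min, 25 °C; 1% DMF final. S2d (1 mM) plus DTNB (1 mM) then added; residual activity taken from initial hydrolysis rate at 412 nm, corrected for spontaneous hydrolysis; triplicates, six no-inhibitor controls per plate.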

Streptococcus pneumoniae [3] = assay: Inhibition of Streptococcus pneumoniae PBP1b assessed as residual activity at 1mM incubated for 60 mins prior to fluoresceyl-ampicillin labelling measured after 20 mins by SDS-PAGE analysis in the presence of triton X 100
Summary of the method: (§1)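 Assay A: purified S. pneumoniae PBP1b (0.7 µM) pre-incubated with inhibitor in 10 mM sodium phosphate pH 7.0, 60 min, 25 °C, 0.01% Triton X-100. Remaining active enzyme labelled with fluoresceyl-ampicillin (10 µM), 20 min; reaction stopped, run on SDS-PAGE, fluorescence of the band quantified as residual activity.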

Streptococcus pneumoniae [4] = assay: Inhibition of Streptococcus pneumoniae PBP1b assessed as residual activity at 100 uM incubated for 60 mins prior to fluoresceyl-ampicillin labelling measured after 20 mins by SDS-PAGE analysis in the presence of triton X 100; summary of the method: as §1
[5] = molecular target: T2, Penicillin-binding protein 2x (Streptococcus pneumoniae serotype 4 (strain ATCC BAA-334 / TIGR4)) (UniProt P14677); assay: Inhibition of penicillin-resistant Streptococcus pneumoniae 5204 PBP2x using S2d as substrate assessed as residual activity at 1 mM incubated for 4 hrs prior to substrate addition by DNTB-based spectrophotometry
T2 sequence (whole entry): T1 sequence (whole entry) with M385T

Staphylococcus aureus = assay: Inhibition of penicillin-resistant Staphylococcus aureus PBP2a assessed as residual activity at 1 mM incubated for 4 hrs prior to prior to fluoresceyl-ampicillin labelling measured after 20 mins by SDS-PAGE analysis
Enterococcus faecium = assay: Inhibition of penicillin-resistant Enterococcus faecium PBP5fm assessed as residual activity at 1 mM incubated for 4 hrs prior to prior to fluoresceyl-ampicillin labelling measured after 20 mins by SDS-PAGE analysis
[6] = molecular target: T3, D-alanyl-D-alanine carboxypeptidase (Actinomadura sp. R39, UniProt P39045); assay: Inhibition of Actinomadura sp. R39 PBP using S2d as substrate incubated for 60 mins prior to substrate addition by DTNB-based spectrophotometry
Summary of the method: (§2)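 PBP purified per earlier method. Pre-incubation: enzyme with inhibitor (DMF stock, 1% DMF final) at 25 °C for 60 min. Buffer for R39 (3.5 nM): 10 mM sodium phosphate pH 7.2, 100 mM NaCl, 100 mM D-alanine, 0.01 mg/mL BSA. Buffer for PBP2xR6: 10 mM sodium phosphate pH 7.0, 0.01 mg/mL BSA. S2d (1 mM) and DTNB (1 mM) then added. Initial hydrolysis rate read at 412 nm. Triplicates. IC50 by non-linear regression of residual activity over a concentration range, with 0.01% Triton X-100.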

[7] = molecular target: T4, Penicillin-binding protein 2X (Streptococcus pneumoniae R6, UniProt P59676); assay: Inhibition of penicillin-sensitive Streptococcus pneumoniae R6 PBP2x using S2d as substrate incubated for 60 mins prior to substrate addition by DTNB-based spectrophotometry; summary of the method: as §2
T4 sequence (P59676 whole entry): T1 sequence (whole entry)

[8] = Inhibition of Streptococcus pneumoniae PBP1b using PATP thioester as substrate incubated for 60 mins prior to substrate addition by DNTB-based spectrophotometry in the presence of triton X 100
Summary of the method: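 Assay B: S. pneumoniae PBP1b (0.2 µM) pre-incubated with inhibitor 60 min at 25 °C in 10 mM sodium phosphate pH 7.0, 100 mM D-alanine, 0.01 mg/mL BSA, 0.01% Triton X-100. Residual activity from initial rates of PATP thioester (5 mM) hydrolysis with DTNB (1.0 mM); IC50 by non-linear regression of residual activity across concentrations.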

Streptococcus pneumoniae [9] = assay: Inhibition of Streptococcus pneumoniae PBP1b using PATP thioester as substrate assessed as residual activity at 1 mM incubated for 60 mins prior to substrate addition by DNTB-based spectrophotometry
Summary of the method: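 PBP1b (0.2 µM) pre-incubated with inhibitor for 60 min at 25 °C in 10 mM sodium phosphate pH 7.0, 100 mM D-alanine, 0.01 mg/mL BSA. PATP thioester (5 mM) and DTNB (1.0 mM) then added. Residual activity derived from initial hydrolysis rates against no-inhibitor controls.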

[10] = molecular target: T3, D-alanyl-D-alanine carboxypeptidase; assay: Binding affinity to Actinomadura sp. R39 PBP
[11] = Inhibition of Streptococcus pneumoniae PBP1b incubated for 60 mins prior to fluoresceyl-ampicillin labelling measured after 20 mins by SDS-PAGE analysis in the presence of triton X 100; summary of the method: as §1

Chain of D-alanyl-D-alanine carboxypeptidase (Actinomadura sp. R39) (P39045 whole entry): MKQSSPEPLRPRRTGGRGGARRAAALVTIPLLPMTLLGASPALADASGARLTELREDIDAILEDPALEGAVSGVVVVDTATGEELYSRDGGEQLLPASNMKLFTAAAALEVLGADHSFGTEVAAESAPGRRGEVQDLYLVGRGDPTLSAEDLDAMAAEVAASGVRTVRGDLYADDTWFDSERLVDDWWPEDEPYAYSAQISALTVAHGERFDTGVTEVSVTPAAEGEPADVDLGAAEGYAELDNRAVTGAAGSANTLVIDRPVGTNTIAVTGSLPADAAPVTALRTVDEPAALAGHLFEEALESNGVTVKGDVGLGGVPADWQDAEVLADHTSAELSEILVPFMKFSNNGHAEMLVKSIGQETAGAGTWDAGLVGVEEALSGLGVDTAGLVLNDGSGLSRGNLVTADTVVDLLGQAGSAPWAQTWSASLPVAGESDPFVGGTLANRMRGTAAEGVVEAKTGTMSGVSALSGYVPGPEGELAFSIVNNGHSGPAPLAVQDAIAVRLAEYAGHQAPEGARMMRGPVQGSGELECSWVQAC
T3 sequence (P39045 whole entry): as above

| SMILES | Activity [1] | Activity [2] | Activity (Streptococcus pneumoniae [3]) | Activity (Streptococcus pneumoniae [4]) | Activity [5] | Activity (Staphylococcus aureus) | Activity (Enterococcus faecium) | IC50 [6] | IC50 [7] | IC50 [8] | Activity (Streptococcus pneumoniae [9]) | Ki [10] | IC50 [11] |
| --- | --- | --- | --- | --- | --- | --- | --- | --- | --- | --- | --- | --- | --- |
| O=C(CCc1ccccc1)NCB(O)O | 51% | 71% | 0% | 95% | 99% | 83% | 79% | – | – | – | – | – | – |
| COc1cccc(OC)c1C(=O)NCB(O)O | 0% | 26% | – | – | 100% | – | – | 1.3 µM | 278 µM | > 1000 µM | 67% | 1.5 µM | – |
| Cc1ccccc1C(=O)NCB(O)O | 45% | 70% | – | 27% | 105% | 88% | 85% | – | – | 18 µM | – | – | – |
| COc1cccc(C(=O)NCB(O)O)c1 | 50% | 55% | 23% | – | 101% | 91% | 89% | – | – | – | – | – | 79 µM |
